ChEMBL document CHEMBL6071131, “New substituted benzoxazine derivatives as potent inducers of membrane permeability and cell death” (Bioorg Med Chem, 2024)
pIC50: −log10 of the molar value. Calls of active or inactive are those of the source. The calls are words filed in the database; no cut-off is given here.

Key:
MCF7 [1] = test: Antiproliferative activity against human MCF7 cells incubated for 72 hrs by SRB assay; assay type: functional, cell-based; conditions: MCF7, 72 h
Method in brief: (§1)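 Sulforhodamine B colorimetric read-out after 72 h drug exposure. Cells kept in DMEM with 10 % FBS and 1 % penicillin/streptomycin at 37 °C under 5 % CO₂, mycoplasma-checked, passaged under 6 months. Compounds given from DMSO stocks diluted in medium, final DMSO ≤ 0.1 % v/v, with DMSO-only parallel cultures as controls. IC50 reported as mean ± SD of three independent determinations, each run in duplicate.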

HCT-116 [2] = test: Antiproliferative activity against human HCT-116 cells incubated for 72 hrs by SRB assay; assay type: functional, cell-based; conditions: HCT-116, 72 h; method in brief: as §1
Homo sapiens [3] = species on record: Homo sapiens; test: Inhibition of human AKT assessed as residual activity at 5 uM relative to control
Method in brief: (§2)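 Residual kinase activity determined with each compound at 5×10⁻⁶ and 5×10⁻⁵ M, in singlicate per kinase assay, expressed relative to uninhibited control.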

Homo sapiens [4] = species on record: Homo sapiens; test: Inhibition of human AKT assessed as residual activity at 50 uM relative to control; method in brief: as §2
[5] = target: 5'-AMP-activated protein kinase catalytic subunit alpha-1 (Homo sapiens) (UniProt Q13131); test: Inhibition of human AMPK alpha-1 assessed as residual activity at 5 uM relative to control; method in brief: as §2
Sequence of 5'-AMP-activated protein kinase catalytic subunit alpha-1 (Homo sapiens) (Q13131 whole entry, looked up): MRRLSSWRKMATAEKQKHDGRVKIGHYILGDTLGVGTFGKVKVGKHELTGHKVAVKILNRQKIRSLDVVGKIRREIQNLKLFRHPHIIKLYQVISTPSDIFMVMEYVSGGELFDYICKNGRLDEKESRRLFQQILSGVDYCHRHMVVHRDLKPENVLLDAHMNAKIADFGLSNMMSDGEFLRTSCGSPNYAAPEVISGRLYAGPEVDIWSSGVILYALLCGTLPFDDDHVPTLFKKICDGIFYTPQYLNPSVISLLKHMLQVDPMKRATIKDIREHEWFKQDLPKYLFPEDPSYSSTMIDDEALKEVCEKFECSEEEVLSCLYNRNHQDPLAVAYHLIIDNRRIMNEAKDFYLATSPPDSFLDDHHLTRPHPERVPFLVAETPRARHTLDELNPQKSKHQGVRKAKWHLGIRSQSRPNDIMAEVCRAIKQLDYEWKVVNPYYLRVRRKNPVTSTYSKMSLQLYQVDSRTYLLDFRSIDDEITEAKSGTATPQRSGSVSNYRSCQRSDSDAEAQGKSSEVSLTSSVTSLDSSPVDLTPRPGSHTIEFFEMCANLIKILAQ

[6] = target: 5'-AMP-activated protein kinase catalytic subunit alpha-1 (Homo sapiens) (UniProt Q13131); test: Inhibition of human AMPK alpha-1 assessed as residual activity at 50 uM relative to control; method in brief: as §2
[7] = target: Epidermal growth factor receptor (Homo sapiens) (UniProt P00533); test: Inhibition of human EGFR assessed as residual activity at 5 uM relative to control; method in brief: as §2
Sequence of Epidermal growth factor receptor (Homo sapiens) (P00533 whole entry): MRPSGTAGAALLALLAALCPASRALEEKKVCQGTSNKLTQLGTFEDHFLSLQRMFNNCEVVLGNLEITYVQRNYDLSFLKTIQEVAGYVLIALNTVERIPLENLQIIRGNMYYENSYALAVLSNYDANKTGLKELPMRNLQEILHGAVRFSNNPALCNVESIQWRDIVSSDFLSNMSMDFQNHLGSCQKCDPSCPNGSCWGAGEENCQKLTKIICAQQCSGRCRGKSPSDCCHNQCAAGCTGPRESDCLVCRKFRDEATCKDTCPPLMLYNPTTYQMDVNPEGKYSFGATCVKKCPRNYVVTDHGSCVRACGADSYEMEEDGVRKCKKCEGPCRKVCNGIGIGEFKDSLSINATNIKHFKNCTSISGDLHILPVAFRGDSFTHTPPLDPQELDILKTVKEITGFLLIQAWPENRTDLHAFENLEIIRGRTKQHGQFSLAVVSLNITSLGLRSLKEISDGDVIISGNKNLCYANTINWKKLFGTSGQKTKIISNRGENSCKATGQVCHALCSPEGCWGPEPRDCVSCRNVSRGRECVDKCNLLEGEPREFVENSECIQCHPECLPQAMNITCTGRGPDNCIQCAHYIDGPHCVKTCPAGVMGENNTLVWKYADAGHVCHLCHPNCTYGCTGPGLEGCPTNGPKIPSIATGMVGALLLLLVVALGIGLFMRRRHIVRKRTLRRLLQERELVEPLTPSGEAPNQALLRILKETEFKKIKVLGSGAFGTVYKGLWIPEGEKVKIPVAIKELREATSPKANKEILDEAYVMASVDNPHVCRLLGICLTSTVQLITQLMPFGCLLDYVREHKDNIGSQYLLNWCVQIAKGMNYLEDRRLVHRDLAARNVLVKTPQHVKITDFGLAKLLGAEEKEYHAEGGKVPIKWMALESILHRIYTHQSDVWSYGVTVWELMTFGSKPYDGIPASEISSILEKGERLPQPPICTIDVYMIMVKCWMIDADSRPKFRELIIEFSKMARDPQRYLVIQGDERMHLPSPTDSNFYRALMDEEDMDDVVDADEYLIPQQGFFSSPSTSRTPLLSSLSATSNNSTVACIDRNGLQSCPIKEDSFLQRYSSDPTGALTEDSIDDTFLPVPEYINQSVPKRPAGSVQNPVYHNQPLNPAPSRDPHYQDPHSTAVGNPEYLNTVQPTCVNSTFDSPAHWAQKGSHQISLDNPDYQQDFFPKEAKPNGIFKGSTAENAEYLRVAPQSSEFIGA

[8] = target: Epidermal growth factor receptor (Homo sapiens) (UniProt P00533); test: Inhibition of human EGFR assessed as residual activity at 50 uM relative to control; method in brief: as §2
[9] = target: Receptor tyrosine-protein kinase erbB-2 (Homo sapiens) (UniProt P04626); test: Inhibition of human HER2 assessed as residual activity at 5 uM relative to control; method in brief: as §2
Sequence of Receptor tyrosine-protein kinase erbB-2 (Homo sapiens) (P04626 whole entry): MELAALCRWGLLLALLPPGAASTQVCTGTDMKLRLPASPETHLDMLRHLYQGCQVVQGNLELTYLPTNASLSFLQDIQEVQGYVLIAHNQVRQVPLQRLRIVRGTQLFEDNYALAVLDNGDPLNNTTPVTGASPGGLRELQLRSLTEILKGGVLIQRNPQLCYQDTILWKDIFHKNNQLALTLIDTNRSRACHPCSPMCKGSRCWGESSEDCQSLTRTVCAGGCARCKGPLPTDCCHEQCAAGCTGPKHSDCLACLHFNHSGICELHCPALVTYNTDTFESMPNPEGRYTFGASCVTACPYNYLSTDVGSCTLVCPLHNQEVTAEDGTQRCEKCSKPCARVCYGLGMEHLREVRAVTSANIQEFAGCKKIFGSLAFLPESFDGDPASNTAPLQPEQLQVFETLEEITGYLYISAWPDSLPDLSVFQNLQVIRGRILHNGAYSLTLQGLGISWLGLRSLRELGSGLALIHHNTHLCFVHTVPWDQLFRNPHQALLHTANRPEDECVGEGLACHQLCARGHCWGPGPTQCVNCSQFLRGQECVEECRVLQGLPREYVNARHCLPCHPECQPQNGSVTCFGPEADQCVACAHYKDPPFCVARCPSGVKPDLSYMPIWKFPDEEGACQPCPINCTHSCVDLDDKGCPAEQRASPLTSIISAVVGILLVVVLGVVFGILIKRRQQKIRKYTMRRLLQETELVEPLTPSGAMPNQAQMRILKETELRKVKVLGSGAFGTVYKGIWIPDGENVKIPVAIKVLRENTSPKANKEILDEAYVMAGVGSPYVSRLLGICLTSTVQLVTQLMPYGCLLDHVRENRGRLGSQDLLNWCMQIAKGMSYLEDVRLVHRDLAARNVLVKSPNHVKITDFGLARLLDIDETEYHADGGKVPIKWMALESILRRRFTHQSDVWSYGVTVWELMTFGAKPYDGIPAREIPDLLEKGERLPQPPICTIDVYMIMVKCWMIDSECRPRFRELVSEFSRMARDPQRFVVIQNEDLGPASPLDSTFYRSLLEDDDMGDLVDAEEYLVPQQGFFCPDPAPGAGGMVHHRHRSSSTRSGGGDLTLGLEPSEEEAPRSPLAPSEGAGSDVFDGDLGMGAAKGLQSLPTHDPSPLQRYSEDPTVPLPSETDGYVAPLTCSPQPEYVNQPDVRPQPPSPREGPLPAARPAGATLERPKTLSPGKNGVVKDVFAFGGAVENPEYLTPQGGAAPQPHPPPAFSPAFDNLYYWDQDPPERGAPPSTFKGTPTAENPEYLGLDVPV

[10] = target: Receptor tyrosine-protein kinase erbB-2 (Homo sapiens) (UniProt P04626); test: Inhibition of human HER2 assessed as residual activity at 50 uM relative to control; method in brief: as §2
[11] = target: Mitogen-activated protein kinase 1 (Homo sapiens) (UniProt P28482); test: Inhibition of human ERK2 assessed as residual activity at 5 uM relative to control; method in brief: as §2
Sequence of Mitogen-activated protein kinase 1 (Homo sapiens) (P28482 whole entry): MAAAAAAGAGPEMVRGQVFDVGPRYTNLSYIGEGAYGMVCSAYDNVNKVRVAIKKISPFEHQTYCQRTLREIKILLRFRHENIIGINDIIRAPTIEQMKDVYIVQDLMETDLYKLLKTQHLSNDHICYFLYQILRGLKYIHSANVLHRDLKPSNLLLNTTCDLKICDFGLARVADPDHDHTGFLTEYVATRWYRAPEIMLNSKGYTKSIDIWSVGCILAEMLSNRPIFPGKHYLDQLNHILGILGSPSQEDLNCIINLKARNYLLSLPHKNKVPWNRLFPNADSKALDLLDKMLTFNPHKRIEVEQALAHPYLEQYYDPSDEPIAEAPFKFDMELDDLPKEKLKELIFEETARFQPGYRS

[12] = target: Mitogen-activated protein kinase 1 (Homo sapiens) (UniProt P28482); test: Inhibition of human ERK2 assessed as residual activity at 50 uM relative to control; method in brief: as §2
[13] = target: Mitogen-activated protein kinase 8 (Homo sapiens) (UniProt P45983); test: Inhibition of human JNK1 assessed as residual activity at 5 uM relative to control; method in brief: as §2
Sequence of Mitogen-activated protein kinase 8 (Homo sapiens) (P45983 whole entry): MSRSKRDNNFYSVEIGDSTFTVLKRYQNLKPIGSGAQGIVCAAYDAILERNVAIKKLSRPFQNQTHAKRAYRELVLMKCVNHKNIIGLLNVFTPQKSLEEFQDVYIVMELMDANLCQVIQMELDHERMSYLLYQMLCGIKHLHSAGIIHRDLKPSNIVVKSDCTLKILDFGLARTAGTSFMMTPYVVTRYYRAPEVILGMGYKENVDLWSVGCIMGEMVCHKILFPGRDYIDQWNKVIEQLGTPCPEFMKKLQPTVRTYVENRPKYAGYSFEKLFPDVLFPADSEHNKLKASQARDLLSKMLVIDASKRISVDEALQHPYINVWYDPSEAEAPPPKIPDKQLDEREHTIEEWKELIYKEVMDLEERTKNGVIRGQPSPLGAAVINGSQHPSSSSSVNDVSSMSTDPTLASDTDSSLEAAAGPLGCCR

[14] = target: Mitogen-activated protein kinase 8 (Homo sapiens) (UniProt P45983); test: Inhibition of human JNK1 assessed as residual activity at 50 uM relative to control; method in brief: as §2
[15] = target: T1, LKB1-STRAD-MO25 complex (Homo sapiens) (UniProt Q15831+Q7RTN6+Q9Y376); test: Inhibition of human LKB1/MO25/STRADalpha assessed as residual activity at 5 uM relative to control; assay type: protein-complex assay; method in brief: as §2
[16] = target: T1, LKB1-STRAD-MO25 complex (Homo sapiens); test: Inhibition of human LKB1/MO25/STRADalpha assessed as residual activity at 50 uM relative to control; assay type: protein-complex assay; method in brief: as §2
[17] = target: Mitogen-activated protein kinase 14 (Homo sapiens) (UniProt Q16539); test: Inhibition of human P38-alpha assessed as residual activity at 5 uM relative to control; method in brief: as §2
Sequence of Mitogen-activated protein kinase 14 (Homo sapiens) (Q16539 whole entry): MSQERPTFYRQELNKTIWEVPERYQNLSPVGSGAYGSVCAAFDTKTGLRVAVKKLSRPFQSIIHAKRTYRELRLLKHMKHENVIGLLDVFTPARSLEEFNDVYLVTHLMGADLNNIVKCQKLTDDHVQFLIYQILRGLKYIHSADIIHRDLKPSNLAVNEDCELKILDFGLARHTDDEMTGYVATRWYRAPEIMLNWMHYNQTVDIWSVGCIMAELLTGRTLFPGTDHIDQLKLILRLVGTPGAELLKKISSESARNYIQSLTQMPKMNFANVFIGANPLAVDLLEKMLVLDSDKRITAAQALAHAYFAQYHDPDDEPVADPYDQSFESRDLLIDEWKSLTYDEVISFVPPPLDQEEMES

[18] = target: Mitogen-activated protein kinase 14 (Homo sapiens) (UniProt Q16539); test: Inhibition of human P38-alpha assessed as residual activity at 50 uM relative to control; method in brief: as §2
HCT-116 [19] = test: Induction of morphological changes in human HCT-116 cells assessed as multiple cellular remnants formation incubated for 24 hrs by SEM analysis; assay type: functional, cell-based
HCT-116 [20] = test: Induction of morphological changes in human HCT-116 cells assessed as formation of vesicular bodies incubated for 24 hrs by SEM analysis; assay type: functional, cell-based
HCT-116 [21] = test: Induction of morphological changes in human HCT-116 cells assessed as formation of membrane blebbing incubated for 24 hrs by SEM analysis; assay type: functional, cell-based
HCT-116 [22] = test: Induction of morphological changes in human HCT-116 cells assessed as flattening of cellular structure incubated for 24 hrs by SEM analysis; assay type: functional, cell-based
HCT-116 [23] = test: Induction of morphological changes in human HCT-116 cells assessed as pore formation in cell membrane incubated for 24 hrs by SEM analysis; assay type: functional, cell-based
MCF7 [24] = test: Induction of morphological changes in human MCF7 cells assessed as formation of membrane blebbing incubated for 24 hrs by SEM analysis; assay type: functional, cell-based
MCF7 [25] = test: Induction of morphological changes in human MCF7 cells assessed as formation of round vesicular bodies incubated for 24 hrs by SEM analysis; assay type: functional, cell-based
HCT-116 [26] = test: Induction of apoptosis in human HCT-116 cells assessed as late apoptotic cells at 50 uM incubated for 12 hrs by Annexin V-FITC/PI staining based flow cytometry (reference value: 2.8 +/- 0.38 %); assay type: functional
HCT-116 [27] = test: Induction of apoptosis in human HCT-116 cells assessed as necrotic cells at 50 uM incubated for 12 hrs by Annexin V-FITC/PI staining based flow cytometry (reference value: 3.5 +/- 0.66 %); assay type: functional
MCF7 [28] = test: Induction of apoptosis in human MCF7 cells assessed as late apoptotic cells at 50 uM incubated for 12 hrs by Annexin V-FITC/PI staining based flow cytometry (reference value: 0.26 +/- 0.09 %); assay type: functional
MCF7 [29] = test: Induction of apoptosis in human MCF7 cells assessed as early apoptotic cells at 50 uM incubated for 12 hrs by Annexin V-FITC/PI staining based flow cytometry (reference value: 0.33 +/- 0.12 %); assay type: functional
MCF7 [30] = test: Induction of apoptosis in human MCF7 cells assessed as necrotic cells at 50 uM incubated for 12 hrs by Annexin V-FITC/PI staining based flow cytometry (reference value: 0.56 +/- 0.04 %); assay type: functional
HCT-116 [31] = test: Induction of cell cycle arrest in human HCT-116 cells assessed as accumulation of cells at G2/M phase at 50 uM incubated for 12 hrs by PI staining based flow cytometry (reference value: 8.3 +/- 0.74 %); assay type: functional
HCT-116 [32] = test: Induction of cell cycle arrest in human HCT-116 cells assessed as accumulation of cells at S phase at 50 uM incubated for 12 hrs by PI staining based flow cytometry (reference value: 18.7 +/- 0.5 %); assay type: functional
MCF7 [33] = test: Cytotoxicity against human MCF7 cells at 50 uM incubated for 12 hrs by PI staining based flow cytometry relative to control; assay type: functional
MCF7 [34] = test: Induction of morphological changes in human MCF7 cells assessed as formation of large pores in cell membrane incubated for 12 hrs by SEM analysis

Compound	pIC50 (MCF7 [1])	pIC50 (HCT-116 [2])	Activity (Homo sapiens [3])	Activity (Homo sapiens [4])	Activity [5]	Activity [6]	Activity [7]	Activity [8]	Activity [9]	Activity [10]	Activity [11]	Activity [12]	Activity [13]	Activity [14]	Activity [15]	Activity [16]	Activity [17]	Activity [18]	other results
Cc1ccc(S(=O)(=O)N2CC(CCn3cnc4c(Cl)ncnc43)Oc3ccc(Br)cc32)cc1 (stereo not given)	4.84	4.81	–	–	–	–	–	–	–	–	–	–	–	–	–	–	–	–	–
Cc1ccc(S(=O)(=O)N2CC(CCn3cnc4c(Cl)nc(Cl)nc43)Oc3ccc(Br)cc32)cc1 (stereo not given)	5.26	5.11	95%	87%	86%	70%	94%	59%	78%	63%	86%	66%	88%	44%	98%	95%	97%	59%	–
Cc1ccc(S(=O)(=O)N2CC(CCn3cnc4c(C(F)(F)F)ncnc43)Oc3cc(Cl)ccc32)cc1 (stereo not given)	4.64	4.87	–	–	–	–	–	–	–	–	–	–	–	–	–	–	–	–	–
Cc1ccc(S(=O)(=O)N2CC(CCn3cnc4c(C(F)(F)F)ncnc43)Oc3ccc(C)cc32)cc1 (stereo not given)	4.51	5.33	–	–	–	–	–	–	–	–	–	–	–	–	–	–	–	–	–
Cc1ccc(S(=O)(=O)N2CC(CCn3cnc4c(Cl)nc(Cl)nc43)Oc3cc(Cl)ccc32)cc1 (stereo not given)	5.49	5.12	103%	139%	87%	89%	74%	57%	76%	67%	93%	94%	78%	67%	84%	100%	72%	77%	Activity (HCT-116 [19]): Active; Activity (HCT-116 [20]): Active; Activity (HCT-116 [21]): Active; Activity (HCT-116 [22]): Active; Activity (HCT-116 [23]): Active; Activity (MCF7 [24]): Active; Activity (MCF7 [25]): Active; Activity (HCT-116 [26]): 49.5%; Activity (HCT-116 [27]): 28.4%; Activity (MCF7 [28]): 87.3%; Activity (MCF7 [29]): 7.9%; Activity (MCF7 [30]): 0.83%; Activity (HCT-116 [31]): 6.67%; Activity (HCT-116 [32]): 49.2%; Activity (MCF7 [33]): 100%; Activity (MCF7 [34]): Active
Cc1ccc(S(=O)(=O)N2CC(CCn3cnc4c(Br)ncnc43)Oc3ccc(C)cc32)cc1 (stereo not given)	5.40	5.03	89%	106%	90%	86%	97%	67%	99%	55%	81%	74%	84%	52%	95%	131%	93%	70%	–
Cc1ccc(S(=O)(=O)N2CC(CCn3cnc4c(Cl)ncnc43)Oc3cc(Cl)ccc32)cc1 (stereo not given)	4.95	4.83	–	–	–	–	–	–	–	–	–	–	–	–	–	–	–	–	–
Cc1ccc(S(=O)(=O)N2CC(CCn3cnc4c(Cl)nc(Cl)nc43)Oc3ccc(C)cc32)cc1 (stereo not given)	5.64	5.35	88%	104%	93%	75%	96%	62%	90%	50%	88%	73%	96%	56%	88%	89%	112%	82%	Activity (HCT-116 [19]): Active; Activity (HCT-116 [20]): Active; Activity (HCT-116 [21]): Active; Activity (HCT-116 [22]): Active; Activity (MCF7 [24]): Active; Activity (MCF7 [25]): Active; Activity (HCT-116 [26]): 26.5%; Activity (HCT-116 [27]): 36.3%; Activity (MCF7 [28]): 77.8%; Activity (MCF7 [29]): 9.3%; Activity (MCF7 [30]): 2.1%; Activity (HCT-116 [31]): 5.3%; Activity (HCT-116 [32]): 51.25%; Activity (MCF7 [33]): 100%; Activity (MCF7 [34]): Active
Cc1ccc(S(=O)(=O)N2CC(CCn3cnc4c(Cl)ncnc43)Oc3ccc(C)cc32)cc1 (stereo not given)	4.89	4.62	–	–	–	–	–	–	–	–	–	–	–	–	–	–	–	–	–
Cc1ccc(S(=O)(=O)N2CC(CCn3cnc4c(Br)ncnc43)Oc3ccc(Br)cc32)cc1 (stereo not given)	5.14	4.79	–	–	–	–	–	–	–	–	–	–	–	–	–	–	–	–	–
Cc1ccc(S(=O)(=O)N2CC(CCn3cnc4c(C(F)(F)F)ncnc43)Oc3ccc(Br)cc32)cc1 (stereo not given)	4.69	4.63	–	–	–	–	–	–	–	–	–	–	–	–	–	–	–	–	–
Cc1ccc(S(=O)(=O)N2CC(CCn3cnc4c(Br)ncnc43)Oc3cc(Cl)ccc32)cc1 (stereo not given)	5.17	4.89	94%	99%	90%	73%	108%	64%	84%	65%	90%	68%	89%	47%	94%	129%	91%	112%	–
